In brackets after ≈: the same amount, converted by molar mass.
Tests used:
[1] = tested on: Bacillus cereus; assay: Antibacterial activity against Bacillus cereus clinical isolate after 24 hrs by iodonitrotetrazolium chloride dye based microdilution assay; format: functional
Method in brief: (§1)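 Fresh overnight cultures adjusted spectrophotometrically to 1×10^5 CFU/mL, giving 1.0×10^4 CFU per well in tryptic soy broth. Compounds were dissolved in 5% DMSO and tested at 0.001-1.0 mg/ml by serial dilution; 5% DMSO was the negative control. After 24 h at 37 °C, 0.2 mg/mL INT solution was added for 30 min at 37 °C and OD read at 655 nm. MIC is the lowest concentration giving significant growth inhibition versus the positive control. Duplicates, repeated three times.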

[2] = tested on: Bacillus cereus; assay: Bactericidal activity against Bacillus cereus clinical isolate incubated for 24 hrs followed by re-plating on tryptic soy broth; format: functional
Method in brief: (§2)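 Bacteria were grown in tryptic soy broth, 1.0×10^4 CFU per well, with compounds in 5% DMSO at 0.001-1.0 mg/ml for 24 h at 37 °C. Then 10 µL was subcultured into fresh TSB. MBC is the lowest concentration showing no growth after subculture, taken as 99.5% kill of the original inoculum. Duplicates, repeated three times.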

[3] = tested on: Micrococcus flavus; assay: Antibacterial activity against Micrococcus flavus ATCC 10240 after 24 hrs by iodonitrotetrazolium chloride dye based microdilution method; format: functional; settings: ATCC 10240, 24 h; method in brief: as §1
[4] = tested on: Micrococcus flavus; assay: Bactericidal activity against Micrococcus flavus ATCC 10240 incubated for 24 hrs followed by re-plating on tryptic soy broth; format: functional; settings: ATCC 10240, 24 h; method in brief: as §2
[5] = tested on: Staphylococcus aureus; assay: Antibacterial activity against Staphylococcus aureus ATCC 6538 after 24 hrs by iodonitrotetrazolium chloride dye based microdilution method; format: functional; settings: ATCC 6538, 24 h; method in brief: as §1
[6] = tested on: Staphylococcus aureus; assay: Bactericidal activity against Staphylococcus aureus ATCC 6538 incubated for 24 hrs followed by re-plating on tryptic soy broth; format: functional; settings: ATCC 6538, 24 h; method in brief: as §2
[7] = tested on: Listeria monocytogenes; assay: Antibacterial activity against Listeria monocytogenes NCTC 7973 after 24 hrs by iodonitrotetrazolium chloride dye based microdilution method; format: functional; settings: NCTC 7973, 24 h; method in brief: as §1
[8] = tested on: Listeria monocytogenes; assay: Bactericidal activity against Listeria monocytogenes NCTC 7973 incubated for 24 hrs followed by re-plating on tryptic soy broth; format: functional; settings: NCTC 7973, 24 h; method in brief: as §2
[9] = tested on: Enterobacter cloacae; assay: Antibacterial activity against Enterobacter cloacae clinical isolate after 24 hrs by iodonitrotetrazolium chloride dye based microdilution method; format: functional; method in brief: as §1
[10] = tested on: Enterobacter cloacae; assay: Bactericidal activity against Enterobacter cloacae incubated for 24 hrs followed by re-plating on tryptic soy broth; format: functional; method in brief: as §2
[11] = tested on: Pseudomonas aeruginosa; assay: Antibacterial activity against Pseudomonas aeruginosa ATCC 27853 after 24 hrs by iodonitrotetrazolium chloride dye based microdilution method; format: functional; settings: ATCC 27853, 24 h; method in brief: as §1
[12] = tested on: Pseudomonas aeruginosa; assay: Bactericidal activity against Pseudomonas aeruginosa ATCC 27853 incubated for 24 hrs followed by re-plating on tryptic soy broth; format: functional; settings: ATCC 27853, 24 h; method in brief: as §2
[13] = tested on: Salmonella typhimurium; assay: Antibacterial activity against Salmonella typhimurium ATCC 13311 after 24 hrs by iodonitrotetrazolium chloride dye based microdilution method; format: functional, Salmonella enterica subsp. enterica serovar Typhimurium; settings: Salmonella enterica, ATCC 13311, 24 h; method in brief: as §1
[14] = tested on: Salmonella typhimurium; assay: Bactericidal activity against Salmonella typhimurium ATCC 13311 incubated for 24 hrs followed by re-plating on tryptic soy broth; format: functional, Salmonella enterica subsp. enterica serovar Typhimurium; settings: Salmonella enterica, ATCC 13311, 24 h; method in brief: as §2
[15] = tested on: Escherichia coli; assay: Antibacterial activity against Escherichia coli ATCC 35210 after 24 hrs by iodonitrotetrazolium chloride dye based microdilution method; format: functional; settings: ATCC 35210, 24 h; method in brief: as §1
[16] = tested on: Escherichia coli; assay: Bactericidal activity against Escherichia coli ATCC 35210 incubated for 24 hrs followed by re-plating on tryptic soy broth; format: functional; settings: ATCC 35210, 24 h; method in brief: as §2
[17] = tested on: Aspergillus fumigatus; assay: Antifungal activity against Aspergillus fumigatus ATCC 1022 after 72 hrs by microdilution technique; format: functional; settings: ATCC 1022, 72 h
Method in brief: (§3)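 Spores were washed off malt agar with 0.85% saline containing 0.1% Tween 80 and adjusted to about 1.0×10^5 per well. Compounds in 5% DMSO were serially diluted (0.001-1.0 mg/ml) in malt broth with inoculum. Plates were shaken at 160 rpm for 72 h at 28 °C. MIC is the lowest concentration without visible growth under a binocular microscope. Three independent experiments in duplicate.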

[18] = tested on: Aspergillus fumigatus; assay: Fungicidal activity against Aspergillus fumigatus ATCC 1022 incubated for 72 hrs followed by sub-culturing on broth malt medium and measured after 72 hrs; format: functional; settings: ATCC 1022, 72 h
Method in brief: (§4)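 After 72 h exposure in malt broth, 2 µL from test wells was subcultured into wells holding 100 µL broth and incubated a further 72 h at 28 °C. MFC is the lowest concentration with no visible growth, taken as 99.5% kill of the original inoculum. Three independent experiments in duplicate.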

[19] = tested on: Aspergillus versicolor; assay: Antifungal activity against Aspergillus versicolor ATCC 11730 after 72 hrs by microdilution method; format: functional; settings: ATCC 11730, 72 h; method in brief: as §3
[20] = tested on: Aspergillus versicolor; assay: Fungicidal activity against Aspergillus versicolor ATCC 11730 incubated for 72 hrs followed by sub-culturing on broth malt medium and measured after 72 hrs; format: functional; settings: ATCC 11730, 72 h; method in brief: as §4
[21] = tested on: Aspergillus ochraceus; assay: Antifungal activity against Aspergillus ochraceus ATCC 12066 after 72 hrs by microdilution technique; format: functional; settings: ATCC 12066, 72 h; method in brief: as §3
[22] = tested on: Aspergillus ochraceus; assay: Fungicidal activity against Aspergillus ochraceus ATCC 12066 incubated for 72 hrs followed by sub-culturing on broth malt medium and measured after 72 hrs; format: functional; settings: ATCC 12066, 72 h; method in brief: as §4
[23] = tested on: Aspergillus niger; assay: Antifungal activity against Aspergillus niger ATCC 6275 after 72 hrs by microdilution technique; format: functional; settings: ATCC 6275, 72 h; method in brief: as §3
[24] = tested on: Aspergillus niger; assay: Fungicidal activity against Aspergillus niger ATCC 6275 incubated for 72 hrs followed by sub-culturing on broth malt medium and measured after 72 hrs; format: functional; settings: ATCC 6275, 72 h; method in brief: as §4
[25] = tested on: Trichoderma viride; assay: Antifungal activity against Trichoderma viride IAM 5061 after 72 hrs by microdilution technique; format: functional; settings: IAM 5061, 72 h; method in brief: as §3
[26] = tested on: Trichoderma viride; assay: Fungicidal activity against Trichoderma viride IAM 5061 incubated for 72 hrs followed by sub-culturing on broth malt medium and measured after 72 hrs; format: functional; settings: IAM 5061, 72 h; method in brief: as §4
[27] = tested on: Penicillium ochrochloron; assay: Antifungal activity against Penicillium ochrochloron ATCC 9112 after 72 hrs by microdilution technique; format: functional; settings: ATCC 9112, 72 h; method in brief: as §3
[28] = tested on: Penicillium ochrochloron; assay: Fungicidal activity against Penicillium ochrochloron ATCC 9112 incubated for 72 hrs followed by sub-culturing on broth malt medium and measured after 72 hrs; format: functional; settings: ATCC 9112, 72 h; method in brief: as §4
[29] = Antifungal activity against Penicillium funiculosum ATCC 36839 after 72 hrs by microdilution technique; format: functional; settings: Talaromyces pinophilus, ATCC 36839, 72 h; method in brief: as §3
[30] = Fungicidal activity against Penicillium funiculosum ATCC 36839 incubated for 72 hrs followed by sub-culturing on broth malt medium and measured after 72 hrs; format: functional; settings: Talaromyces pinophilus, ATCC 36839, 72 h; method in brief: as §4
[31] = tested on: Penicillium cyclopium; assay: Antifungal activity against Penicillium verrucosum var. cyclopium food isolate after 72 hrs by microdilution technique; format: functional; method in brief: as §3
[32] = tested on: Penicillium cyclopium; assay: Fungicidal activity against Penicillium verrucosum var. cyclopium food isolate incubated for 72 hrs followed by sub-culturing on broth malt medium and measured after 72 hrs; format: functional; method in brief: as §4

SMILES | MIC [1] [µM] | MBC [2] [µM] | MIC [3] [µM] | MBC [4] [µM] | MIC [5] [µM] | MBC [6] [µM] | MIC [7] [µM] | MBC [8] [µM] | MIC [9] [µM] | MBC [10] [µM] | MIC [11] [µM] | MBC [12] [µM] | MIC [13] [µM] | MBC [14] [µM] | MIC [15] [µM] | MBC [16] [µM] | MIC [17] [×10⁻² mM] | MFC [18] [×10⁻² mM] | MIC [19] [×10⁻² mM] | MFC [20] [×10⁻² mM] | also measured
CCOc1ccc2c(c1)-c1c(ssc1=S)C(C)(C)N2 | 29.5 (≈ 9.13 µg/mL) | 59 (≈ 18.3 µg/mL) | 29.5 (≈ 9.13 µg/mL) | 59 (≈ 18.3 µg/mL) | 29.5 (≈ 9.13 µg/mL) | 59 (≈ 18.3 µg/mL) | 29.5 (≈ 9.13 µg/mL) | 59 (≈ 18.3 µg/mL) | 29.5 (≈ 9.13 µg/mL) | 59 (≈ 18.3 µg/mL) | 29.5 (≈ 9.13 µg/mL) | 59 (≈ 18.3 µg/mL) | 29.5 (≈ 9.13 µg/mL) | 59 (≈ 18.3 µg/mL) | 29.5 (≈ 9.13 µg/mL) | 59 (≈ 18.3 µg/mL) | 5.9 | 11.8 | 5.9 | 11.8 | MIC [21]: 11.8 ×10⁻² mM; MFC [22]: 23.6 ×10⁻² mM; MIC [23]: 4.32 ×10⁻² mM; MFC [24]: 11.8 ×10⁻² mM; MIC [25]: 1.18 ×10⁻² mM; MFC [26]: 2.95 ×10⁻² mM; MIC [27]: 0.79 ×10⁻² mM; MFC [28]: 1.57 ×10⁻² mM; MIC [29]: 11.8 ×10⁻² mM; MFC [30]: 23.6 ×10⁻² mM; MIC [31]: 8.85 ×10⁻² mM; MFC [32]: 23.6 ×10⁻² mM
CC1(C)c2ssc(=S)c2-c2ccccc2N1C(=O)CSC1=NCCS1 | 106 (≈ 45 µg/mL) | 141 (≈ 59.9 µg/mL) | 106 (≈ 45 µg/mL) | 141 (≈ 59.9 µg/mL) | 106 (≈ 45 µg/mL) | 141 (≈ 59.9 µg/mL) | 106 (≈ 45 µg/mL) | 141 (≈ 59.9 µg/mL) | 70.7 (≈ 30 µg/mL) | 141 (≈ 59.9 µg/mL) | 70.7 (≈ 30 µg/mL) | 141 (≈ 60 µg/mL) | 106 (≈ 45 µg/mL) | 141 (≈ 60 µg/mL) | 106 (≈ 45 µg/mL) | 141 (≈ 59.9 µg/mL) | 3.53 | 7.06 | 3.53 | 7.06 | MIC [21]: 1.88 ×10⁻² mM; MFC [22]: 3.53 ×10⁻² mM; MIC [23]: 3.53 ×10⁻² mM; MFC [24]: 7.06 ×10⁻² mM; MIC [25]: 1.88 ×10⁻² mM; MFC [26]: 3.53 ×10⁻² mM; MIC [27]: 3.53 ×10⁻² mM; MFC [28]: 7.06 ×10⁻² mM; MIC [29]: 3.53 ×10⁻² mM; MFC [30]: 7.06 ×10⁻² mM; MIC [31]: 3.53 ×10⁻² mM; MFC [32]: 7.06 ×10⁻² mM

Source: ChEMBL document CHEMBL4393701, “Appendix A. dithioloquinolinethiones as new potential multitargeted antibacterial and antifungal agents: Synthesis, biological evaluation and molecular docking studies” (2019)
